Results published in ChEMBL document CHEMBL2384906, “Biological activity, design, synthesis and structure activity relationship of some novel derivatives of curcumin containing sulfonamides” (Eur J Med Chem, 2013).
Values after ≈ are worked out from the molar mass of the structure shown.

Legend:
Pseudomonas aeruginosa [1] = test: Antimicrobial activity against Pseudomonas aeruginosa ATCC 15499 assessed as diameter of inhibition zone at 80 uM after 24 hrs by Kirby -Baur disc diffusion method; format: functional; conditions: ATCC 15499, 24 h, read-out: DIZ
In short: (§1)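 Kirby-Bauer disc diffusion was used. Acetone stocks (160 µM) were serially doubled down to 80, 40 and 20 µM. 4 µL of each went onto 5 mm sterile paper discs, which were dried 30 min at 50 °C. Inoculum was 1.5 × 10⁸ CFU/mL diluted to 3 × 10² CFU/mL, and 50 µL was spread on Mueller-Hinton agar. After 24 h at 37 °C the inhibition-zone diameter was measured. Ciprofloxacin served as positive control.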

Staphylococcus aureus [2] = test: Antimicrobial activity against Staphylococcus aureus ATCC 11632 assessed as diameter of inhibition zone at 40 uM after 24 hrs by Kirby -Baur disc diffusion method; format: functional; conditions: ATCC 11632, 24 h, read-out: DIZ; in short: as §1
HeLa = test: Cytotoxicity against human HeLa cells after 24 hrs by MTT assay; format: functional, cell-based
In short: (§2)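 The MTT assay seeded 5 × 10⁴ cells per well and grew them 24 h in RPMI 1640 with compound at 2.5–200 µM. Medium without cells was the blank and adriamycin the positive control. MTT was added for 4 h at 37 °C, formazan was solubilised, and absorbance was read at 570 nm. IC50 is the concentration that cuts viability 50% against untreated cells.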

Trichoderma viride [3] = test: Antifungal activity against Trichoderma viride MTCC 1107 assessed as zone of inhibition at 40 uM after 48 hrs by disc diffusion method; format: functional; conditions: MTCC 1107, 48 h, read-out: IZ
In short: (§3)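 Spores from 4-day potato dextrose agar cultures, suspended in sterile water at 1.5 × 10⁵ CFU/mL. 0.2 mL was spread on potato dextrose agar. 5 mm filter-paper discs soaked with test compound were laid on the lawn. Incubation was 48 h at 28 °C, then the inhibition zone was measured in mm. Fluconazole was the positive control and acetone the negative control.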

Escherichia coli [4] = test: Antimicrobial activity against Escherichia coli ATCC 35218 after 24 hrs by broth micro serial dilution method; format: functional; conditions: ATCC 35218, 24 h
In short: (§4)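 This was broth microdilution in autoclaved Mueller-Hinton broth. 150 µL of compound per well was serially diluted […], and 50 µL of test organism was added. Plates were incubated 24 h at 37 °C and optical density was read.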

Aspergillus flavus [5] = test: Antifungal activity against Aspergillus flavus MTCC 1021 after 48 hrs; format: functional; conditions: MTCC 1021, 48 h
Trichoderma viride [6] = test: Antifungal activity against Trichoderma viride MTCC 1107 assessed as zone of inhibition at 20 uM after 48 hrs by disc diffusion method; format: functional; conditions: MTCC 1107, 48 h, read-out: IZ; in short: as §3
Curvularia lunata [7] = test: Antifungal activity against Curvularia lunata MTCC 581 assessed as zone of inhibition at 40 uM after 48 hrs by disc diffusion method; format: functional; conditions: MTCC 581, 48 h, read-out: IZ; in short: as §3
Aspergillus niger [8] = test: Antifungal activity against Aspergillus niger MTCC 1108 assessed as zone of inhibition at 80 uM after 48 hrs by disc diffusion method; format: functional; conditions: MTCC 1108, 48 h, read-out: IZ; in short: as §3
Salmonella typhi [9] = test: Antimicrobial activity against Salmonella typhi ATCC 23564 assessed as diameter of inhibition zone at 40 uM after 24 hrs by Kirby -Baur disc diffusion method; format: functional, Salmonella enterica subsp. enterica serovar Typhi; conditions: Salmonella enterica, ATCC 23564, 24 h; read-out: DIZ
Trichoderma viride [10] = test: Antifungal activity against Trichoderma viride MTCC 1107 assessed as zone of inhibition at 80 uM after 48 hrs by disc diffusion method; format: functional; conditions: MTCC 1107, 48 h, read-out: IZ; in short: as §3
Aspergillus flavus [11] = test: Antifungal activity against Aspergillus flavus MTCC 1021 assessed as zone of inhibition at 40 uM after 48 hrs by disc diffusion method; format: functional; conditions: MTCC 1021, 48 h, read-out: IZ; in short: as §3
Bacillus cereus [12] = test: Antimicrobial activity against Bacillus cereus MTCC 7350 after 24 hrs by broth micro serial dilution method; format: functional; conditions: MTCC 7350, 24 h; in short: as §4
Bacillus cereus [13] = test: Antimicrobial activity against Bacillus cereus MTCC 7350 assessed as diameter of inhibition zone at 40 uM after 24 hrs by Kirby -Baur disc diffusion method; format: functional; conditions: MTCC 7350, 24 h, read-out: DIZ; in short: as §1
Bacillus cereus [14] = test: Antimicrobial activity against Bacillus cereus MTCC 7350 assessed as diameter of inhibition zone at 80 uM after 24 hrs by Kirby -Baur disc diffusion method; format: functional; conditions: MTCC 7350, 24 h, read-out: DIZ; in short: as §1
Salmonella typhi [15] = test: Antimicrobial activity against Salmonella typhi ATCC 23564 assessed as diameter of inhibition zone at 20 uM after 24 hrs by Kirby -Baur disc diffusion method; format: functional, Salmonella enterica subsp. enterica serovar Typhi; conditions: Salmonella enterica, ATCC 23564, 24 h; read-out: DIZ
Mus musculus = test: Antiinflammatory activity in mouse assessed as inhibition of carrageenan-induced increase in paw volume at 200 mg/kg administered 1 hr prior to carrageenan challenge measured after 3 hrs relative to control; format: functional
In short: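 Mice were fasted 2 h and placed in groups of five. Controls received saline i.p. Phenylbutazone was given at 100 mg/kg i.p., curcumin at 200 mg/kg i.p., and derivatives at 200 mg/kg. After 1 h, 0.1 mL of 1% carrageenan in saline was injected subplantar into the right hind paw. Paw volume was followed by plethysmometer for 3 h, and % inhibition was calculated as (Vc − Vt)/Vc × 100.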

Bacillus cereus [16] = test: Antimicrobial activity against Bacillus cereus MTCC 7350 assessed as diameter of inhibition zone at 20 uM after 24 hrs by Kirby -Baur disc diffusion method; format: functional; conditions: MTCC 7350, 24 h, read-out: DIZ; in short: as §1
QG-56 = test: Cytotoxicity against human QG56 cells after 24 hrs by MTT assay; format: functional, cell-based; in short: as §2
Aspergillus niger [17] = test: Antifungal activity against Aspergillus niger MTCC 1108 after 48 hrs; format: functional; conditions: MTCC 1108, 48 h
Curvularia lunata [18] = test: Antifungal activity against Curvularia lunata MTCC 581 after 48 hrs; format: functional; conditions: MTCC 581, 48 h
Curvularia lunata [19] = test: Antifungal activity against Curvularia lunata MTCC 581 assessed as zone of inhibition at 20 uM after 48 hrs by disc diffusion method; format: functional; conditions: MTCC 581, 48 h, read-out: IZ; in short: as §3
Pseudomonas aeruginosa [20] = test: Antimicrobial activity against Pseudomonas aeruginosa ATCC 15499 assessed as diameter of inhibition zone at 20 uM after 24 hrs by Kirby -Baur disc diffusion method; format: functional; conditions: ATCC 15499, 24 h, read-out: DIZ; in short: as §1
Staphylococcus aureus [21] = test: Antimicrobial activity against Staphylococcus aureus ATCC 11632 assessed as diameter of inhibition zone at 20 uM after 24 hrs by Kirby -Baur disc diffusion method; format: functional; conditions: ATCC 11632, 24 h, read-out: DIZ; in short: as §1
Aspergillus niger [22] = test: Antifungal activity against Aspergillus niger MTCC 1108 assessed as zone of inhibition at 40 uM after 48 hrs by disc diffusion method; format: functional; conditions: MTCC 1108, 48 h, read-out: IZ; in short: as §3
HCT-116 = test: Cytotoxicity against human HCT116 cells after 24 hrs by MTT assay; format: functional, cell-based; in short: as §2
Escherichia coli [23] = test: Antimicrobial activity against Escherichia coli ATCC 35218 assessed as diameter of inhibition zone at 80 uM after 24 hrs by Kirby -Baur disc diffusion method; format: functional; conditions: ATCC 35218, 24 h, read-out: DIZ; in short: as §1
Aspergillus niger [24] = test: Antifungal activity against Aspergillus niger MTCC 1108 assessed as zone of inhibition at 20 uM after 48 hrs by disc diffusion method; format: functional; conditions: MTCC 1108, 48 h, read-out: IZ; in short: as §3
Curvularia lunata [25] = test: Antifungal activity against Curvularia lunata MTCC 581 assessed as zone of inhibition at 80 uM after 48 hrs by disc diffusion method; format: functional; conditions: MTCC 581, 48 h, read-out: IZ; in short: as §3
Salmonella typhi [26] = test: Antimicrobial activity against Salmonella typhi ATCC 23564 after 24 hrs by broth micro serial dilution method; format: functional, Salmonella enterica subsp. enterica serovar Typhi; conditions: Salmonella enterica, ATCC 23564, 24 h
Aspergillus flavus [27] = test: Antifungal activity against Aspergillus flavus MTCC 1021 assessed as zone of inhibition at 20 uM after 48 hrs by disc diffusion method; format: functional; conditions: MTCC 1021, 48 h, read-out: IZ; in short: as §3
Salmonella typhi [28] = test: Antimicrobial activity against Salmonella typhi ATCC 23564 assessed as diameter of inhibition zone at 80 uM after 24 hrs by Kirby -Baur disc diffusion method; format: functional, Salmonella enterica subsp. enterica serovar Typhi; conditions: Salmonella enterica, ATCC 23564, 24 h; read-out: DIZ
Staphylococcus aureus [29] = test: Antimicrobial activity against Staphylococcus aureus ATCC 11632 after 24 hrs by broth micro serial dilution method; format: functional; conditions: ATCC 11632, 24 h; in short: as §4
Escherichia coli [30] = test: Antimicrobial activity against Escherichia coli ATCC 35218 assessed as diameter of inhibition zone at 40 uM after 24 hrs by Kirby -Baur disc diffusion method; format: functional; conditions: ATCC 35218, 24 h, read-out: DIZ; in short: as §1
Aspergillus flavus [31] = test: Antifungal activity against Aspergillus flavus MTCC 1021 assessed as zone of inhibition at 80 uM after 48 hrs by disc diffusion method; format: functional; conditions: MTCC 1021, 48 h, read-out: IZ; in short: as §3
Trichoderma viride [32] = test: Antifungal activity against Trichoderma viride MTCC 1107 after 48 hrs; format: functional; conditions: MTCC 1107, 48 h
HepG2 = test: Cytotoxicity against human HepG2 cells after 24 hrs by MTT assay; format: functional, cell-based; in short: as §2
Pseudomonas aeruginosa [33] = test: Antimicrobial activity against Pseudomonas aeruginosa ATCC 15499 assessed as diameter of inhibition zone at 40 uM after 24 hrs by Kirby -Baur disc diffusion method; format: functional; conditions: ATCC 15499, 24 h, read-out: DIZ; in short: as §1
Staphylococcus aureus [34] = test: Antimicrobial activity against Staphylococcus aureus ATCC 11632 assessed as diameter of inhibition zone at 80 uM after 24 hrs by Kirby -Baur disc diffusion method; format: functional; conditions: ATCC 11632, 24 h, read-out: DIZ; in short: as §1
Pseudomonas aeruginosa [35] = test: Antimicrobial activity against Pseudomonas aeruginosa ATCC 15499 after 24 hrs by broth micro serial dilution method; format: functional; conditions: ATCC 15499, 24 h; in short: as §4
Escherichia coli [36] = test: Antimicrobial activity against Escherichia coli ATCC 35218 assessed as diameter of inhibition zone at 20 uM after 24 hrs by Kirby -Baur disc diffusion method; format: functional; conditions: ATCC 35218, 24 h, read-out: DIZ; in short: as §1

Compound: COc1ccc(NS(=O)(=O)c2ccc(/N=C(\C=C\c3ccc(O)c(OC)c3)CC(/C=C/c3ccc(O)c(OC)c3)=N/c3ccc(S(=O)(=O)Nc4ccc(OC)nn4)cc3)cc2)nn1
- zone of inhibition at 80 µM (Pseudomonas aeruginosa [1]): 22 mm
- zone of inhibition at 40 µM (Staphylococcus aureus [2]): 19 mm
- IC50 (HeLa): 50 µM
- zone of inhibition at 40 µM (Trichoderma viride [3]): 16 mm
- MIC (Escherichia coli [4]): 40 µM (≈ 35.7 µg/mL)
- MIC (Aspergillus flavus [5]): 80 µM (≈ 71.4 µg/mL)
- zone of inhibition at 20 µM (Trichoderma viride [6]): 12 mm
- zone of inhibition at 40 µM (Curvularia lunata [7]): 15 mm
- zone of inhibition at 80 µM (Aspergillus niger [8]): 12 mm
- zone of inhibition at 40 µM (Salmonella typhi [9]): 19 mm
- zone of inhibition at 80 µM (Trichoderma viride [10]): 19 mm
- zone of inhibition at 40 µM (Aspergillus flavus [11]): 11 mm
- MIC (Bacillus cereus [12]): 40 µM (≈ 35.7 µg/mL)
- zone of inhibition at 40 µM (Bacillus cereus [13]): 17 mm
- zone of inhibition at 80 µM (Bacillus cereus [14]): 22 mm
- zone of inhibition at 20 µM (Salmonella typhi [15]): 14 mm
- inhibition in vivo at 200 mg/kg (Mus musculus): 33.8%
- zone of inhibition at 20 µM (Bacillus cereus [16]): 13 mm
- IC50 (QG-56): 50 µM
- MIC (Aspergillus niger [17]): 40 µM (≈ 35.7 µg/mL)
- MIC (Curvularia lunata [18]): 20 µM (≈ 17.9 µg/mL)
- zone of inhibition at 20 µM (Curvularia lunata [19]): 12 mm
- zone of inhibition at 20 µM (Pseudomonas aeruginosa [20]): 12 mm
- zone of inhibition at 20 µM (Staphylococcus aureus [21]): 11 mm
- zone of inhibition at 40 µM (Aspergillus niger [22]): 10 mm
- IC50 (HCT-116): 25 µM
- zone of inhibition at 80 µM (Escherichia coli [23]): 19 mm
- zone of inhibition at 20 µM (Aspergillus niger [24]): 8 mm
- zone of inhibition at 80 µM (Curvularia lunata [25]): 18 mm
- MIC (Salmonella typhi [26]): 40 µM (≈ 35.7 µg/mL)
- zone of inhibition at 20 µM (Aspergillus flavus [27]): 9 mm
- zone of inhibition at 80 µM (Salmonella typhi [28]): 21 mm
- MIC (Staphylococcus aureus [29]): 40 µM (≈ 35.7 µg/mL)
- zone of inhibition at 40 µM (Escherichia coli [30]): 17 mm
- zone of inhibition at 80 µM (Aspergillus flavus [31]): 13 mm
- MIC (Trichoderma viride [32]): 20 µM (≈ 17.9 µg/mL)
- IC50 (HepG2): 50 µM
- zone of inhibition at 40 µM (Pseudomonas aeruginosa [33]): 19 mm
- zone of inhibition at 80 µM (Staphylococcus aureus [34]): 21 mm
- MIC (Pseudomonas aeruginosa [35]): 40 µM (≈ 35.7 µg/mL)
- zone of inhibition at 20 µM (Escherichia coli [36]): 14 mm
